Converted amounts (≈) assume the structure as drawn.
Legend:
Klebsiella pneumoniae [1] = test: Inhibition of OXA-48 in Klebsiella pneumoniae assessed as meropenem antibacterial activity at 4 ug/ml after 16 to 20 hrs by CLSI-based microbroth dilution method (Rvb >= […] ug/ml)
Pseudomonas aeruginosa [2] = test: Inhibition of VIM in Pseudomonas aeruginosa CDC-0457 assessed as cefepime antibacterial activity at 8 ug/ml after 16 to 20 hrs by CLSI-based microbroth dilution method
Pseudomonas aeruginosa [3] = test: Inhibition of KPC-2/PDC-42 in Pseudomonas aeruginosa CDC-0356 assessed as cefepime antibacterial activity at 8 ug/ml after 16 to 20 hrs by CLSI-based microbroth dilution method (Rvb > […] ug/ml)
[4] = system: Klebsiella pneumoniae ATCC BAA-1705; test: Inhibition of KPC-2 in Klebsiella pneumoniae ATCC BAA 1705 assessed as cefepime antibacterial activity at 8 ug/ml after 16 to 20 hrs by CLSI-based microbroth dilution method
Summary of the method: (§1)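 MDR β-lactamase-producing Gram-negative clinical isolates. […] MIC was reported as the inhibitor concentration that restores the partner's antibacterial activity.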

Klebsiella pneumoniae [5] = test: Inhibition of OXA-232/OXA-9/TEM-1A/CTX-M-15/OXA-1 in Klebsiella pneumoniae CDC-0066 assessed as meropenem antibacterial activity at 4 ug/ml after 16 to 20 hrs by CLSI-based microbroth dilution method (reference value: […] ug/ml)
Escherichia coli [6] = test: Inhibition of NDM-1/CMY-6/OXA-1 in Escherichia coli CDC-0055 assessed as meropenem antibacterial activity at 4 ug/ml after 16 to 20 hrs by CLSI-based microbroth dilution method (reference value: […] ug/ml)
Escherichia coli [7] = test: Inhibition of NDM-1/CMY-6/OXA-1 in Escherichia coli CDC-0055 assessed as piperacillin antibacterial activity at 16 ug/ml after 16 to 20 hrs by CLSI-based microbroth dilution method; summary of the method: as §1
Escherichia coli [8] = test: Inhibition of NDM in Escherichia coli CDC-0452 assessed as cefepime antibacterial activity after 16 to 20 hrs by CLSI-based microbroth dilution method (reference value: […] ug/ml)
Pseudomonas aeruginosa [9] = test: Inhibition of VIM in Pseudomonas aeruginosa CDC-0457 assessed as piperacillin antibacterial activity at 16 ug/ml after 16 to 20 hrs by CLSI-based microbroth dilution method
[10] = system: Klebsiella pneumoniae ATCC BAA-1705; test: Inhibition of KPC-2 in Klebsiella pneumoniae ATCC BAA 1705 assessed as meropenem antibacterial activity at 4 ug/ml after 16 to 20 hrs by CLSI-based microbroth dilution method (reference value: […] ug/ml)
[11] = system: Klebsiella pneumoniae ATCC BAA-1705; test: Inhibition of KPC-2 in Klebsiella pneumoniae ATCC BAA 1705 assessed as piperacillin antibacterial activity at 16 ug/ml after 16 to 20 hrs by CLSI-based microbroth dilution method (Rvb > […] ug/ml)
Klebsiella pneumoniae [12] = test: Inhibition of KPC-2/SHV12/TEM-1 in Klebsiella pneumoniae CDC-0361 assessed as meropenem antibacterial activity at 4 ug/ml after 16 to 20 hrs by CLSI-based microbroth dilution method (reference value: […] ug/ml)
Escherichia coli [13] = test: Inhibition of NDM-1/CMY-6/OXA-1 in Escherichia coli CDC-0055 assessed as cefepime antibacterial activity at 8 ug/ml after 16 to 20 hrs by CLSI-based microbroth dilution method; summary of the method: as §1
Klebsiella pneumoniae [14] = test: Inhibition of VIM-27/CTX-M-15/SHV-11/OXA-1 in Klebsiella pneumoniae CDC-0040 assessed as piperacillin antibacterial activity at 16 ug/ml after 16 to 20 hrs by CLSI-based microbroth dilution method
Klebsiella pneumoniae [15] = test: Inhibition of KPC-2/SHV12/TEM-1 in Klebsiella pneumoniae CDC-0361 assessed as cefepime antibacterial activity at 8 ug/ml after 16 to 20 hrs by CLSI-based microbroth dilution method (reference value: […] ug/ml)
Klebsiella pneumoniae [16] = test: Inhibition of OXA-232/OXA-9/TEM-1A/CTX-M-15/OXA-1 in Klebsiella pneumoniae CDC-0066 assessed as cefepime antibacterial activity at 8 ug/ml after 16 to 20 hrs by CLSI-based microbroth dilution method (Rvb > […] ug/ml)
Escherichia coli [17] = test: Inhibition of NDM in Escherichia coli CDC-0452 assessed as piperacillin antibacterial activity at 16 ug/ml after 16 to 20 hrs by CLSI-based microbroth dilution method (Rvb > […] ug/ml)
Klebsiella pneumoniae [18] = test: Inhibition of VIM-4 in Klebsiella pneumoniae assessed as meropenem antibacterial activity at 4 ug/ml after 16 to 20 hrs by CLSI-based microbroth dilution method (Rvb >= […] ug/ml)
Pseudomonas aeruginosa [19] = test: Inhibition of KPC-2/PDC-42 in Pseudomonas aeruginosa CDC-0356 assessed as piperacillin antibacterial activity at 16 ug/ml after 16 to 20 hrs by CLSI-based microbroth dilution method (Rvb > […] ug/ml)
Klebsiella pneumoniae [20] = test: Inhibition of KPC-2 in Klebsiella pneumoniae assessed as meropenem antibacterial activity at 4 ug/ml after 16 to 20 hrs by CLSI-based microbroth dilution method (Rvb >= […] ug/ml)
Klebsiella pneumoniae [21] = test: Inhibition of VIM-27/CTX-M-15/SHV-11/OXA-1 in Klebsiella pneumoniae CDC-0040 assessed as meropenem antibacterial activity at 4 ug/ml after 16 to 20 hrs by CLSI-based microbroth dilution method
Klebsiella pneumoniae [22] = test: Inhibition of KPC-2/SHV12/TEM-1 in Klebsiella pneumoniae CDC-0361 assessed as piperacillin antibacterial activity at 16 ug/ml after 16 to 20 hrs by CLSI-based microbroth dilution method (Rvb > […] ug/ml)
Klebsiella pneumoniae [23] = test: Inhibition of OXA-232/OXA-9/TEM-1A/CTX-M-15/OXA-1 in Klebsiella pneumoniae CDC-0066 assessed as piperacillin antibacterial activity at 16 ug/ml after 16 to 20 hrs by CLSI-based microbroth dilution method (Rvb > […] ug/ml)
[24] = Inhibition of bacterial VIM-2 using nitrocefin as substrate preincubated for 15 mins followed by susbtrate addition and measured after 10 mins by spectrophotometric method; parameters: species or system Bacteria
Summary of the method: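 Purified β-lactamase inhibition. IC50 values are the average of duplicates unless otherwise indicated.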

[25] = Inhibition of bacterial OXA-48 using nitrocefin as substrate preincubated for 15 mins followed by susbtrate addition and measured after 10 mins by spectrophotometric method; parameters: species or system Bacteria
Pseudomonas aeruginosa [26] = test: Inhibition of KPC-2/PDC-42 in Pseudomonas aeruginosa CDC-0356 assessed as meropenem antibacterial activity at 4 ug/ml after 16 to 20 hrs by CLSI-based microbroth dilution method (reference value: […] ug/ml)
Pseudomonas aeruginosa [27] = test: Inhibition of VIM in Pseudomonas aeruginosa CDC-0457 assessed as meropenem antibacterial activity at 4 ug/ml after 16 to 20 hrs by CLSI-based microbroth dilution method
Escherichia coli [28] = test: Inhibition of NDM in Escherichia coli CDC-0452 assessed as meropenem antibacterial activity at 4 ug/ml after 16 to 20 hrs by CLSI-based microbroth dilution method (reference value: […] ug/ml)
Klebsiella pneumoniae [29] = test: Inhibition of VIM-27/CTX-M-15/SHV-11/OXA-1 in Klebsiella pneumoniae CDC-0040 assessed as cefepime antibacterial activity at 8 ug/ml after 16 to 20 hrs by CLSI-based microbroth dilution method
[30] = target: Beta-lactamase VIM-2 (Pseudomonas aeruginosa) (UniProt Q9K2N0); test: Inhibition of VIM-2 in Pseudomonas aeruginosa assessed as meropenem antibacterial activity at 4 ug/ml after 16 to 20 hrs by CLSI-based microbroth dilution method (Rvb >= […] ug/ml)
[31] = Inhibition of bacterial KPC-2 using imipenem as substrate preincubated for 15 mins followed by susbtrate addition and measured after 10 mins by spectrophotometric method; parameters: species or system Bacteria
[32] = Inhibition of bacterial AmpC using nitrocefin as substrate preincubated for 15 mins followed by susbtrate addition and measured after 10 mins by spectrophotometric method; parameters: species or system Bacteria

N[C@H]1CC[C@H](CC(=O)N[C@H]2Cc3cccc(C(=O)O)c3OB2O)CC1
MIC (Klebsiella pneumoniae [1]): 2 µg/mL (≈ 5.78 µM)
MIC (Pseudomonas aeruginosa [2]): 2 µg/mL (≈ 5.78 µM)
MIC (Pseudomonas aeruginosa [3]): 4 µg/mL (≈ 11.6 µM)
MIC [4]: 0.125 µg/mL (≈ 0.361 µM)
MIC (Klebsiella pneumoniae [5]): 8 µg/mL (≈ 23.1 µM)
MIC (Escherichia coli [6]): 8 µg/mL (≈ 23.1 µM)
MIC (Escherichia coli [7]): > 16 µg/mL
MIC (Escherichia coli [8]): 4 µg/mL (≈ 11.6 µM)
MIC (Pseudomonas aeruginosa [9]): > 16 µg/mL
MIC [10]: 0.015 µg/mL (≈ 0.0433 µM)
MIC [11]: 4 µg/mL (≈ 11.6 µM)
MIC (Klebsiella pneumoniae [12]): 0.015 µg/mL (≈ 0.0433 µM)
MIC (Escherichia coli [13]): > 16 µg/mL
MIC (Klebsiella pneumoniae [14]): > 16 µg/mL
MIC (Klebsiella pneumoniae [15]): 0.015 µg/mL (≈ 0.0433 µM)
MIC (Klebsiella pneumoniae [16]): 4 µg/mL (≈ 11.6 µM)
MIC (Escherichia coli [17]): > 16 µg/mL
MIC (Klebsiella pneumoniae [18]): 2 µg/mL (≈ 5.78 µM)
MIC (Pseudomonas aeruginosa [19]): 4 µg/mL (≈ 11.6 µM)
MIC (Klebsiella pneumoniae [20]): 2 µg/mL (≈ 5.78 µM)
MIC (Klebsiella pneumoniae [21]): > 16 µg/mL
MIC (Klebsiella pneumoniae [22]): 2 µg/mL (≈ 5.78 µM)
MIC (Klebsiella pneumoniae [23]): > 16 µg/mL
IC50 [24]: 150 nM
IC50 [25]: 2240 nM
MIC (Pseudomonas aeruginosa [26]): 4 µg/mL (≈ 11.6 µM)
MIC (Pseudomonas aeruginosa [27]): > 16 µg/mL
MIC (Escherichia coli [28]): 8 µg/mL (≈ 23.1 µM)
MIC (Klebsiella pneumoniae [29]): > 16 µg/mL
MIC [30]: 2 µg/mL (≈ 5.78 µM)
IC50 [31]: 30 nM
IC50 [32]: 30 nM

From ChEMBL document CHEMBL4354828, “Discovery of Taniborbactam (VNRX-5133): A Broad-Spectrum Serine- and Metallo-β-lactamase Inhibitor for Carbapenem-Resistant Bacterial Infections” (J Med Chem, 2020)
